Measured values gathered from unrelated publications.
Each line is one published result; the experiments were not run side by side.
Sample: plasma

Compound | host | route | dose | setting | quantity | value
CC(C)c1nc(N(C)S(C)(=O)=O)nc(-c2ccc(F)cc2)c1/C=C/[C@@H](O)C[C@@H](O)CC(=O)O | human | oral | 10 mg | – | Vd/F | 8020 L
N#Cc1cccc(-c2ccc3ncc(-c4cc(F)cc(F)c4)c(N4CCC(N)CC4)c3c2)c1O | human | intravenous | 50 µg | – | Vd | 220 L
C=CC(=O)N1C[C@H](Nc2ncnc3[nH]ccc23)CC[C@@H]1C | human | oral | 30 mg | – | Vd/F | 183 L
C=CC(=O)NC1CCN(c2ncc3ncnc(Nc4ccc(Oc5ccc6c(c5)ncn6C)c(C)c4)c3n2)CC1 | male human | intravenous | 100 µg | single dose, healthy volunteers | Vd | 391 L
C[C@@H](Oc1ccc(S(C)(=O)=O)cc1C(=O)N1C[C@@H]2C[C@]2(c2cc(C(F)(F)F)on2)C1)C(F)(F)F | human | oral | 10 mg | single dose, fed | Vd/F | 247 L
COc1ccc2c(c1)CN(C(=O)CCN1CCC(Cc3ccccc3)CC1)CC[S@@+]2[O-] | male human | intravenous | 0.4 mg/kg | healthy volunteers | Vd | 46.3 L
COc1ccc(F)cc1C(=O)NCc1ccc(-c2nn([C@@H](C)C(F)(F)F)c(N)c2C(N)=O)cc1 | male human | intravenous | 22 µg | – | Vd | 0.54 L/kg
OC[C@H]1O[C@@H](c2cc(Cc3ccc(C4CC4)cc3)c(Cl)c3c2CCO3)[C@H](O)[C@@H](O)[C@@H]1O | human | oral | 0.3 mg | single dose, fed | Vd/F | 177 L
